Jurkat NFkB inh: inhibitors of induced NF-kB luciferase reporter, primary screen, TCR NF-kB activation inhibitor project, cell-based, luminescence, uHTS | Jurkat, PMA/ionomycin-induced NF-kB luciferase reporter | inhibition, % at 4 µM | actives 0.53% (n = 330,000) | AID 435003, 2010; in the data active = inhibition above about 50%
697 NFkB inh: inhibitors of PMA/ionomycin-induced NF-kB reporter, 697 cells, primary screen, B-cell NF-kB inhibitor project, cell-based, luminescence, uHTS. 697 B-cell NF-kB luciferase reporter, 16 h. inhibition, % at 4 µM. actives 0.33% (n = 330,000). AID 435022, 2010; in the data active = inhibition above about 35%
UPR XBP1 act: activators of adaptive XBP1 UPR arm, primary screen, cell-based, CHO-XBP1 luciferase reporter, luminescence, uHTS; AID 463104, 2010; IRE1-XBP1 UPR activation; percent of tunicamycin response, DMSO as zero; actives 0.33% (n = 330,000); activation, % at 20 µM;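 active = versus positive control, 20 µM dose yields 30% or more activation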;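 also: 100% = tunicamycin at 10 µg/mL and 0% = DMSO only wells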
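Material: CHO cell line with stable XBP1 luciferase reporter; schedule: 16-18 h cell attachment at 37 °C, then 6 h compound exposure; signal: glow luminescence from Steady-Glo reagent; medium: serum-containing F12 medium, 10% FBS; benchmarks: tunicamycin 10 µg/mL and vehicle-only wells; read-out: percent activation relative to tunicamycin reference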
CHOP UPR activ: activators of apoptotic CHOP UPR arm, primary screen, cell-based, CHO-CHOP luciferase reporter, luminescence, uHTS. activation, % at 10 µM. actives 0.34% (n = 330,000). UPR activation; percent of tunicamycin response over DMSO baseline;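 active = at 10 µM dose, activation of 40% or more, normalized to positive control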;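 also: 100% = tunicamycin at 10 µg/mL and 0% = DMSO alone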
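Material: CHO-CHOP cells, stable luciferase reporter of PERK-eIF2a-CHOP signalling; quantity: 500 reporter cells seeded per well; buffer or medium: F12 medium containing 10% fetal bovine serum; compound: one dose, 10 µM in 0.5% DMSO; incubation: 6 h compound treatment, 37 °C; measured by: Steady-Glo luciferase luminescence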
CHOP inhibitor: inhibitors of CHOP promoter induction, primary screen, cell-based, unfolded protein response, luciferase reporter; CHO-K1 CHOP-promoter luciferase, tunicamycin-induced, 15-18 h; inhibition, % at 10 µM; actives 3.8% (n = 220,000);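 active = compounds that reduced the stress-induced luciferase reporter signal by more than about 70% of percent inhibition, limit read from the data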;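 also: 0% = tunicamycin plus vehicle and 100% = wells without tunicamycin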
CHOP UPR conf: activators of apoptotic CHOP UPR arm, confirmation, cell-based, CHO-CHOP luciferase reporter, single concentration | shares compounds with CHOP UPR activ | CHO-CHOP cells, CHOP-luciferase reporter luminescence; percent of tunicamycin response, DMSO as zero | activation, % at 10 µM | actives 64% (n = 1,000) | AID 463112, 2010; in the data active = activation above about 33%;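 also: 0% = DMSO wells and 100% = tunicamycin 10 µg/mL wells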
UPR XBP1 confirm: IRE1-XBP1 UPR arm activators, confirmation, cell-based, CHO-XBP1 luciferase reporter, luminescence, single concentration; shares compounds with UPR XBP1 act; activation, % at 20 µM; actives 63% (n = 1,000); AID 485299, 2010;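 active = reporter signal at least 30% of the positive control's activation in two or more of four replicate wells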;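 also: plate controls were DMSO negative control for no effect and tunicamycin 10 µg/mL positive control for full effect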
The depositor's hits bear a star. The entries come from a sample that favours hits as a whole.

What do the screens show for `Cc1nn(Cc2ccc(F)cc2)c(C)c1NC(=O)CCCn1nc([N+](=O)[O-])cc1C`?
Jurkat NFkB inh: -15.4; 697 NFkB inh: 9.4; UPR XBP1 act: 1.7; CHOP UPR activ: 3.6; CHOP inhibitor: 8.4

How did O=C(O)CN1C(=O)c2ccc(Oc3ccc4c(c3)C(=O)N(CC(=O)O)C4=O)cc2C1=O do in these assays?
Jurkat NFkB inh: -4.1; 697 NFkB inh: 8.5; UPR XBP1 act: -0.8; CHOP UPR activ: 4.3; CHOP inhibitor: -16.6

Results for CN(CC(=O)NC(=O)NC1CCCCC1)CC(=O)Nc1ccc(Cl)cc1 ?
Jurkat NFkB inh: -2.9; 697 NFkB inh: -8.3; UPR XBP1 act: -2.1; CHOP UPR activ: -1.7

Results for COc1ccc(C2CC(c3ccccc3)=NN2c2ccc(S(N)(=O)=O)cc2)cc1 (configuration not stated) ?
Jurkat NFkB inh: 6.3; 697 NFkB inh: 7.2; UPR XBP1 act: -2.4; CHOP UPR activ: 3.0; CHOP inhibitor: 5.5

How did Oc1cc(-c2cccnc2)cc2cccnc12 do in these assays?
Jurkat NFkB inh: -0.3; 697 NFkB inh: -0.8; UPR XBP1 act: 46.4*; CHOP UPR activ: 95.8*; CHOP UPR conf: 74.0*; UPR XBP1 confirm: 33.8*

How did COc1cc([C@H]2c3[nH]c4ccccc4c3C[C@H]3C(=O)N4[C@@H](c5cc(OC)c(OC)c(OC)c5)c5[nH]c6ccccc6c5C[C@H]4C(=O)N23)cc(OC)c1OC do in these assays?
Jurkat NFkB inh: 3.0; 697 NFkB inh: 9.3; UPR XBP1 act: 152.8*; CHOP UPR activ: 87.8*; CHOP inhibitor: 96.2*; CHOP UPR conf: 109.3*; UPR XBP1 confirm: 118.5*

How did COc1cccc(-c2c(-c3cc(OC)cc(OC)c3)n(C)c3ccc(-c4cnc(N5CCOCC5)nc4)cc23)c1 do in these assays?
Jurkat NFkB inh: 11.7; 697 NFkB inh: -26.7; UPR XBP1 act: 123.7*; CHOP UPR activ: 104.4*; CHOP UPR conf: 28.0; UPR XBP1 confirm: 93.3*

What do the screens show for `O=C1O/C(=C/Br)CCC1c1cccc2ccccc12` (configuration not stated)?
CHOP inhibitor: -18.3

How did CCCCCCCC(=O)Nc1ccc(C(=O)N/N=C/c2cccc([N+](=O)[O-])c2)cc1 do in these assays?
Jurkat NFkB inh: 0.5; 697 NFkB inh: -5.7; UPR XBP1 act: 237.1*; CHOP UPR activ: 192.9*; CHOP inhibitor: 66.0; CHOP UPR conf: 182.8*; UPR XBP1 confirm: 144.7*

How did Cc1onc(-c2c(Cl)cccc2Cl)c1C(=O)ONC(=O)c1ccccc1 do in these assays?
Jurkat NFkB inh: 8.6; 697 NFkB inh: 5.1; UPR XBP1 act: 5.8; CHOP UPR activ: -0.3; CHOP inhibitor: 0.9

Results for COc1ccccc1C(=O)NC(=S)NNC(=O)c1sc2ccccc2c1Cl ?
Jurkat NFkB inh: 9.9; 697 NFkB inh: 2.4; UPR XBP1 act: 38.4*; CHOP UPR activ: 48.3*; CHOP inhibitor: 88.6*; CHOP UPR conf: 50.7*; UPR XBP1 confirm: 53.5*

Results for COc1ccc(C2=NS(=O)(=O)N(C)C(C(=O)N3CCc4ccccc4C3)=C2)cc1OC ?
Jurkat NFkB inh: 17.2; 697 NFkB inh: -17.2; UPR XBP1 act: -2.9; CHOP UPR activ: -2.4

How did COc1ccc(-c2c(-c3cc(OC)cc(OC)c3)n(C)c3ccc(-c4cnc(N)nc4)cc23)cc1 do in these assays?
Jurkat NFkB inh: 2.3; 697 NFkB inh: 8.6; UPR XBP1 act: 189.2*; CHOP UPR activ: 1.9; UPR XBP1 confirm: 132.1*

Results for Cc1ccc(-c2nn(-c3ccccc3)cc2/C=C/C(=O)Nc2nccs2)cc1 ?
Jurkat NFkB inh: -13.7; 697 NFkB inh: -5.8; UPR XBP1 act: 50.3*; CHOP UPR activ: 44.9*; CHOP inhibitor: 93.3*; CHOP UPR conf: 12.8; UPR XBP1 confirm: 25.6

How did O=C(c1cccc(C(F)(F)F)c1)c1c[nH]c(C(=O)NCC2CCCO2)c1 (configuration not stated) do in these assays?
Jurkat NFkB inh: 1.7; 697 NFkB inh: 1.9; UPR XBP1 act: -3.1; CHOP UPR activ: 0.5; CHOP inhibitor: 7.8

What do the screens show for `Cc1cnc(NC(=O)c2cc(S(=O)(=O)N(C)C)ccc2N2CCCC2)s1`?
Jurkat NFkB inh: -22.9; 697 NFkB inh: 5.9; UPR XBP1 act: 98.3*; CHOP UPR activ: 96.1*; CHOP UPR conf: 105.0*; UPR XBP1 confirm: 87.3*

How did Nc1cccc(-c2nc3cc(S(=O)(=O)c4ccc5oc(-c6cccc(N)c6)nc5c4)ccc3o2)c1 do in these assays?
Jurkat NFkB inh: -14.3; 697 NFkB inh: 11.9; UPR XBP1 act: 50.5*; CHOP UPR activ: 57.0*; CHOP inhibitor: 11.3; CHOP UPR conf: 77.6*; UPR XBP1 confirm: 91.8*

What do the screens show for `CCOc1ccc2oc(C(=O)N(CC)CC(=O)Nc3c(F)cccc3F)c(C)c2c1`?
Jurkat NFkB inh: 1.8; 697 NFkB inh: -10.0; UPR XBP1 act: 4.0; CHOP UPR activ: -0.8

How did O=C(Nc1nc2ccc(Cl)cc2s1)c1ccc(N2CCCCC2)c([N+](=O)[O-])c1 do in these assays?
Jurkat NFkB inh: -6.6; 697 NFkB inh: 8.0; UPR XBP1 act: 33.2*; CHOP UPR activ: 30.3; CHOP inhibitor: -8.5; UPR XBP1 confirm: 82.8*

What do the screens show for `CC(C)N=C(NS(=O)(=O)c1ccccc1)C(Cl)(Cl)Cl`?
Jurkat NFkB inh: 8.7; 697 NFkB inh: 13.3; UPR XBP1 act: 45.4*; CHOP UPR activ: 5.9; CHOP inhibitor: 69.9; UPR XBP1 confirm: 75.3*

What do the screens show for `COc1ccc(Br)cc1CN1CCSCC1`?
Jurkat NFkB inh: -7.3; 697 NFkB inh: -2.8; UPR XBP1 act: -4.7; CHOP UPR activ: -1.3

Results for O=C(CN1CCN(S(=O)(=O)c2ccccc2)CC1)N1CCCCC1 ?
Jurkat NFkB inh: -0.7; 697 NFkB inh: 17.5; UPR XBP1 act: -1.0; CHOP UPR activ: 1.5

How did COc1ccc(NC(=O)c2cccc([N+](=O)[O-])c2)cc1 do in these assays?
Jurkat NFkB inh: -28.6; 697 NFkB inh: -10.4; UPR XBP1 act: 2.4; CHOP UPR activ: 0.4; CHOP inhibitor: -6.7

How did CN(C)CCCNC(=O)C[C@H]1C[C@H](C(=O)N2CCOCC2)[C@@]2(CCC3CCCC3)c3[nH]c4cc(CCC(=O)N(C)C)ccc4c3CCN2C1=O do in these assays?
697 NFkB inh: 5.8; UPR XBP1 act: -2.5; CHOP UPR activ: 1.7

Source: PubChem
